# Measured values published in ChEMBL document CHEMBL4765360, “Design, synthesis and biological evaluation of novel potent STAT3 inhibitors based on BBI608 for cancer therapy” (Eur J Med Chem, 2020).
# Activity calls are given as the source filed them. No cut-off for these calls is given here.
# Columns and labels:
# MDA-MB-231 [1] = assay: Antiproliferative activity against human MDA-MB-231 cells overexpressing STAT3 assessed as reduction in cell growth incubated for 48 hrs by CCK-8 assay; format: functional, cell-based; settings: MDA-MB-231, 48 h
# How it was run: (§1)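 Cells seeded at 5000-7000/well and allowed to settle for 8 h at 37 °C, 5% CO2. Graded compound concentrations were then added in triplicate (DMSO <0.1%) for 48 h. Medium was replaced with 10% CCK-8 for 4 h (MDA-MB-231, MDA-MB-468) or 1 h (HepG2), and A450 was read. IC50 is mean ± SD of at least three independent experiments. HepG2 was grown in high-glucose DMEM with 10% FBS.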
# HepG2 = assay: Antiproliferative activity against human HepG2 cells overexpressed STAT3 assessed as reduction in cell growth incubated for 48 hrs by CCK-8 assay; format: functional, cell-based; settings: HepG2, 48 h; how it was run: as §1
# MDA-MB-468 = assay: Antiproliferative activity against human MDA-MB-468 cells overexpressing STAT3 assessed as reduction in cell growth incubated for 48 hrs by CCK-8 assay; format: functional, cell-based; settings: MDA-MB-468, 48 h; how it was run: as §1
# MDA-MB-231 [2] = assay: Effect on STAT1 expression in human MDA-MB-231 cells at 0.75 to 3 uM incubated for 24 hrs by Western blot analysis; format: functional, cell-based; settings: dose 0.75-3 µM
# How it was run: (§2)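 MDA-MB-231 cells treated with a range of concentrations for 24 h. RIPA lysates with PMSF, 40 µg protein/lane, on 10% SDS-PAGE, then PVDF. Blocked in 5% milk/TBST for 2 h. Primary antibodies to STAT3, p-STAT3(Y705), STAT1, p-STAT1(Y701), c-Myc and Cyclin D1 overnight at 4 °C; GAPDH as loading control. HRP secondary for 1 h; ECL detection.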
# [3] = biological target: T1, Signal transducer and activator of transcription 3 (Homo sapiens, UniProt P40763); assay: Displacement of 5-FAM-GpYLPQTV-NH2 from His-tagged STAT3 (unknown origin) (127 to 722 residues) incubated for 30 mins followed by fluorescent peptide probe addition and measured after 1 hr by fluorescence polarization based competition binding assay
# [4] = biological target: T1, Signal transducer and activator of transcription 3; assay: Inhibition of STAT3 in human MDA-MB-231 cells assessed as reduction in STAT3 Y705 phosphorylation incubated for 24 hrs by Western blot analysis; format: cell-based; settings: dose 0.75-3 µM; how it was run: as §2
# MDA-MB-231 [5] = assay: Effect on STAT3 expression in human MDA-MB-231 cells at 0.75 to 3 uM incubated for 24 hrs by Western blot analysis; format: functional, cell-based; settings: dose 0.75-3 µM; how it was run: as §2
# [6] = biological target: T1, Signal transducer and activator of transcription 3; assay: Inhibition of STAT3 in human MDA-MB-231 cells assessed as reduction in c-myc expression incubated for 24 hrs by Western blot analysis; format: cell-based; settings: dose 0.75-3 µM; how it was run: as §2
# [7] = biological target: T2, Signal transducer and activator of transcription 1-alpha/beta (Homo sapiens) (UniProt P42224); assay: Inhibition of STAT1 in human MDA-MB-231 cells assessed as reduction in STAT1 Y701 phosphorylation at 0.75 to 3 uM incubated for 24 hrs by Western blot analysis; format: cell-based; settings: dose 0.75-3 µM; how it was run: as §2
# T2 sequence (whole entry): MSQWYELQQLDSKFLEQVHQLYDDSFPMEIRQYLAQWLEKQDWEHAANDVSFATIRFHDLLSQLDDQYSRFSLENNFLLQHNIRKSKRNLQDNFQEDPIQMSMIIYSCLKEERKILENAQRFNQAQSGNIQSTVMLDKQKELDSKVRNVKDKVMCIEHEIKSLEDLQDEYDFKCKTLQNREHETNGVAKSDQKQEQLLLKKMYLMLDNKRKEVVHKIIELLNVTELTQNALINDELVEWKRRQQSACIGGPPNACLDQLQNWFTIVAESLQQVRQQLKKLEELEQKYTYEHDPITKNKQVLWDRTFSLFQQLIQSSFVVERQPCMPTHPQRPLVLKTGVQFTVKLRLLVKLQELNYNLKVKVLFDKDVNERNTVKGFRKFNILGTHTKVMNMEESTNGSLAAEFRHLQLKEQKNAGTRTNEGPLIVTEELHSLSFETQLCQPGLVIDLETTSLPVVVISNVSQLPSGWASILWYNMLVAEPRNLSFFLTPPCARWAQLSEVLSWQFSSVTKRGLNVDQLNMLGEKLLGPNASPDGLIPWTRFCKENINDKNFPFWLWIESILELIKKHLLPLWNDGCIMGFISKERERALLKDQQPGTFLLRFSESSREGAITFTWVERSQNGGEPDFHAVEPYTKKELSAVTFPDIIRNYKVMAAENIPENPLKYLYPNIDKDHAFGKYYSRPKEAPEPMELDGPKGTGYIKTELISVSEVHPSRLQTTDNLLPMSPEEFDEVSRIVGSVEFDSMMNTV
# [8] = biological target: T1, Signal transducer and activator of transcription 3; assay: Inhibition of STAT3 in human MDA-MB-231 cells assessed as reduction in Cyclin D1 expression incubated for 24 hrs by Western blot analysis; format: cell-based; settings: dose 0.75-3 µM; how it was run: as §2
# T1 sequence (P40763 whole entry, the tested form may be a part): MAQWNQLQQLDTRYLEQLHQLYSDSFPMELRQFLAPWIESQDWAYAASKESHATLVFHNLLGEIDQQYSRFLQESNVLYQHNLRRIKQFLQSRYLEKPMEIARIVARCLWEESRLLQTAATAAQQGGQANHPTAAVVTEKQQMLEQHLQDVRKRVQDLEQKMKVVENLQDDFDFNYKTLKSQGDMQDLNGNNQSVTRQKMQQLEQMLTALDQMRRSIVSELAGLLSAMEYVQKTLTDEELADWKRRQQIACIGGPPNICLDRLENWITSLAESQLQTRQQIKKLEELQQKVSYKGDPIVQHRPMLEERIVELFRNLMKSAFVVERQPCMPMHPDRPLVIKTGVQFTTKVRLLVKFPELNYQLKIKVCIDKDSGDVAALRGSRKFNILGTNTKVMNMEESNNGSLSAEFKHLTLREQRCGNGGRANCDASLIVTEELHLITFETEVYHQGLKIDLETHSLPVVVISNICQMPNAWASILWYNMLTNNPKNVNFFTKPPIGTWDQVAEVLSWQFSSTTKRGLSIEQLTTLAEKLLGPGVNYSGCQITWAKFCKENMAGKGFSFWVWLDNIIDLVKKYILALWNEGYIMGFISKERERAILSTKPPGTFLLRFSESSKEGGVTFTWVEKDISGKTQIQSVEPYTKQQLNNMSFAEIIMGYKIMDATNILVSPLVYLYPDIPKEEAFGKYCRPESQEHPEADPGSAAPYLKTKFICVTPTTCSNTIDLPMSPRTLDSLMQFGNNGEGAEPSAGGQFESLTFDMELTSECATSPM
Compound,IC50 (MDA-MB-231 [1]) [nM],IC50 (HepG2) [nM],IC50 (MDA-MB-468) [nM],also measured
CC(=O)c1cc2c(o1)C(=O)C(NC1CCC1)=CC2=O,4870,6750,8840,–
O=[N+]([O-])c1ccc2c(c1)S(=O)(=O)C=C2,2640,–,1920,–
COc1ccccc1NC1=CC(=O)c2cc(C(C)=O)oc2C1=O,920,2410,1050,–
COc1ccc(NC2=CC(=O)c3cc(C(C)=O)oc3C2=O)c(C)c1,2460,5900,2920,–
CC(=O)c1cc2c(o1)C(=O)C(NC1CC1)=CC2=O,940,1830,1970,–
CC(=O)c1cc2c(o1)C(=O)c1ccccc1C2=O [NAPABUCASIN],700,840,–,–
COc1cc(C)c(NC2=CC(=O)c3cc(C(C)=O)oc3C2=O)c(C)c1,670,2010,1530,–
CC(=O)c1cc2c(o1)C(=O)C(NC1CCCCC1)=CC2=O,2880,6550,4130,–
CC(=O)c1cc2c(o1)C(=O)C(Nc1ccc(OC(C)C)cc1)=CC2=O,1110,1040,1180,–
CCc1ccccc1NC1=CC(=O)c2cc(C(C)=O)oc2C1=O,2000,3380,2460,–
CC(=O)c1cc2c(o1)C(=O)C(Nc1ccc(N(C)C)cc1)=CC2=O,1530,1510,1830,–
CC(=O)c1cc2c(o1)C(=O)C(Nc1ccccc1C(F)(F)F)=CC2=O,3120,4040,1750,–
CC(=O)c1cc2c(o1)C(=O)C(NC1CCOCC1)=CC2=O,2070,6800,3230,–
CC(=O)c1cc2c(o1)C(=O)C(NC1CCCC1)=CC2=O,1230,7170,2470,–

# Second part, led by results:
IC50 (MDA-MB-231 [1]) [nM],IC50 (HepG2) [nM],IC50 (MDA-MB-468) [nM],Compound,also measured
1510,1990,1160,CC(=O)c1cc2c(o1)C(=O)C(Nc1cccc(C(F)(F)F)c1)=CC2=O,–
1480,2360,1550,COc1cccc(NC2=CC(=O)c3cc(C(C)=O)oc3C2=O)c1,–
2620,5660,2110,CC(=O)c1cc2c(o1)C(=O)C(Nc1cc(C)cc(F)c1)=CC2=O,–
1880,8030,3300,CC(=O)c1cc2c(o1)C(=O)C(Nc1c(C)cccc1C)=CC2=O,–
3700,6170,2270,CC(=O)c1cc2c(o1)C(=O)C(Nc1ccc(C(F)(F)F)cc1)=CC2=O,–
3210,8010,7770,CC(=O)c1cc2c(o1)C(=O)C(Nc1ccc(F)cc1)=CC2=O,–
2620,5500,4540,CC(=O)c1cc2c(o1)C(=O)C(Nc1cccc(C)c1)=CC2=O,–
560,1210,730,CC(=O)c1cc2c(o1)C(=O)C(Nc1ccccc1C)=CC2=O,Activity (MDA-MB-231 [2]): inactive; IC50 [3]: 5550 nM; inhibition ([3]; time 1.5 hrs): Dose-dependent effect; inhibition [4]: Dose-dependent effect; Activity (MDA-MB-231 [5]): inactive; inhibition [6]: Dose-dependent effect; inhibition [7]: inactive; inhibition [8]: Dose-dependent effect
3500,5340,2500,CC(=O)c1cc2c(o1)C(=O)C(Nc1cccc(F)c1)=CC2=O,–
1140,1540,1030,CC(=O)c1cc2c(o1)C(=O)C(Nc1ccccc1)=CC2=O,–
900,1850,3120,CC(=O)c1cc2c(o1)C(=O)C(Nc1ccc(C)cc1)=CC2=O,–
2540,8120,1850,CC(=O)c1cc2c(o1)C(=O)C(Nc1ccc(C)c(C)c1)=CC2=O,–
2340,2550,2000,CC(=O)c1cc2c(o1)C(=O)C(Nc1ccccc1F)=CC2=O,–
